Assays:
[1] = biological target: Serotonin 1 (5-HT1) receptor (Rattus norvegicus, UniProt P28564+P30940+P19327+P28565); assay: The ability to inhibit [3H]5-HT binding to 5-hydroxytryptamine 1 receptor in rat cortex
[2] = biological target: 5-hydroxytryptamine receptor 4 (Rattus norvegicus) (UniProt Q62758); assay: Relaxation of carbachol induced contractions of rat tunica muscularis mucosae
Summary of the method: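 Rat esophagus tunica muscularis mucosae strips, equilibrated 30 min, then contracted isometrically with carbachol (3 μM) to a stable tonic plateau within 20 min. Test agent added cumulatively to relax the strip. Buffer held corticosterone acetate (30 μM), fluoxetine (1 μM) and pargyline (10 μM).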

[3] = biological target: T1, Alpha-1A adrenergic receptor (Rattus norvegicus, UniProt P43140); assay: The ability to inhibit [3H]prazosin binding to Alpha-1 adrenergic receptor in rat whole brain
T1 sequence (P43140 whole entry): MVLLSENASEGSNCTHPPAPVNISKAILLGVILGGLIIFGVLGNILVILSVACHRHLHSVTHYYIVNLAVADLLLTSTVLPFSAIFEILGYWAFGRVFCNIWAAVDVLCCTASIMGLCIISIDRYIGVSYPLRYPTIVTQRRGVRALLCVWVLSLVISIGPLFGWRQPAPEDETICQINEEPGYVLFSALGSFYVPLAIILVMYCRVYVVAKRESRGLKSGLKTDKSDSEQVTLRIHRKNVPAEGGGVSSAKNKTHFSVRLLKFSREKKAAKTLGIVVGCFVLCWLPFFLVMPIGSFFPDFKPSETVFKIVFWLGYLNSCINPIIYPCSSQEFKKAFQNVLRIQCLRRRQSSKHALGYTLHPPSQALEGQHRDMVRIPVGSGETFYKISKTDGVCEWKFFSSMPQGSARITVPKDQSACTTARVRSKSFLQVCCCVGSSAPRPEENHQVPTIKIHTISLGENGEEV

[4] = biological target: Adrenergic receptor beta (Rattus norvegicus, UniProt P18090+P10608+P26255); assay: The ability to inhibit [3H]dihydroalprenolol prenolol binding to Beta adrenergic receptor in rat whole brain
[5] = biological target: D(1A) dopamine receptor (Rattus norvegicus, UniProt P18901); assay: The ability to inhibit [3H]-SCH- 23390 binding to Dopamine receptor D1 in rat striata
[6] = %E relative to serotonin is 100%; assay type: functional
[7] = biological target: T2, Serotonin 3 (5-HT3) receptor (Rattus norvegicus, UniProt P35563+Q9JJ16); assay: Inhibition of [3H]GR-65630 binding to 5-hydroxytryptamine 3 receptor; assay type: protein-complex assay
T2 sequence (P35563 whole entry): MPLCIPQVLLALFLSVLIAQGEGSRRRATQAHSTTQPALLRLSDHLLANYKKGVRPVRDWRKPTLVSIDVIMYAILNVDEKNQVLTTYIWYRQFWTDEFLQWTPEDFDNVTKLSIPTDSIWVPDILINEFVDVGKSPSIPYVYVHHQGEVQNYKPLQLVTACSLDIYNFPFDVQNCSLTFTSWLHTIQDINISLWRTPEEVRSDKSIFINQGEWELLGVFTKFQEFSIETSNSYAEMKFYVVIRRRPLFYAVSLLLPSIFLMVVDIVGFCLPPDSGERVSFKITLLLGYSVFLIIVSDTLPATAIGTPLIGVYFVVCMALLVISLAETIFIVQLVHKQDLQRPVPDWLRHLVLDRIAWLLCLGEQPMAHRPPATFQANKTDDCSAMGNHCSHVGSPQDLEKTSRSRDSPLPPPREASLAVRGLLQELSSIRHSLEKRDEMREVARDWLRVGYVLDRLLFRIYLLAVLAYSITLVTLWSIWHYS
T2 sequence (Q9JJ16 whole entry): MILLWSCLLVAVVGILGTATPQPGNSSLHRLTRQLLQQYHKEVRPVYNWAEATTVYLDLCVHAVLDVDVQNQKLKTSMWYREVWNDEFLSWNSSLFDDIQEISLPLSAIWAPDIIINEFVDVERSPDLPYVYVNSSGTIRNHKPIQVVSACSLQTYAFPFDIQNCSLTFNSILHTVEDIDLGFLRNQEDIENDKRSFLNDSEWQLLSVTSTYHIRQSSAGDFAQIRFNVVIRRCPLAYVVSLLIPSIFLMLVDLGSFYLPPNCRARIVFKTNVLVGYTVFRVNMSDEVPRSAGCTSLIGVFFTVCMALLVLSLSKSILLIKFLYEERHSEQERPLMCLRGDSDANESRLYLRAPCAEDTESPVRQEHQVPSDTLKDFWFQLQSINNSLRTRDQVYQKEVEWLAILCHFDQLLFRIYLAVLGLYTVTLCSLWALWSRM

[8] = biological target: Serotonin 2 (5-HT2) receptor (Rattus norvegicus, UniProt P30994+P08909+P14842); assay: The ability to inhibit [3H]ketanserin binding to 5-hydroxytryptamine 2 receptor in rat whole brain
[9] = biological target: T3, Adrenergic receptor alpha-2 (Rattus norvegicus, UniProt P22086+P19328+P22909); assay: The ability to inhibit [3H]rauwolscine binding to alpha-2 adrenergic receptor in rat cortex
T3 sequence (P22086 whole entry): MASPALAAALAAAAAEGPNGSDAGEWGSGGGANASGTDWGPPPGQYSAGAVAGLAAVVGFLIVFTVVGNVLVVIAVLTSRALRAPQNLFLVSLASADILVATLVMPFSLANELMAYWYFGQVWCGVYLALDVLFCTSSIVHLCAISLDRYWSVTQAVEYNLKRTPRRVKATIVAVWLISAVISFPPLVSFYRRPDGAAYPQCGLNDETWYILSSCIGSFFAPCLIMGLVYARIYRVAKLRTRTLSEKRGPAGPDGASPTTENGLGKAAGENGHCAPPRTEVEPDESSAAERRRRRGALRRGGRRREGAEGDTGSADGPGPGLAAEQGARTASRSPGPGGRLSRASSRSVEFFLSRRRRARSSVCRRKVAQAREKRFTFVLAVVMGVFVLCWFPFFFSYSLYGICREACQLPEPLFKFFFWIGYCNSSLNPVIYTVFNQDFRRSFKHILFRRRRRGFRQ
T3 sequence (P19328 whole entry): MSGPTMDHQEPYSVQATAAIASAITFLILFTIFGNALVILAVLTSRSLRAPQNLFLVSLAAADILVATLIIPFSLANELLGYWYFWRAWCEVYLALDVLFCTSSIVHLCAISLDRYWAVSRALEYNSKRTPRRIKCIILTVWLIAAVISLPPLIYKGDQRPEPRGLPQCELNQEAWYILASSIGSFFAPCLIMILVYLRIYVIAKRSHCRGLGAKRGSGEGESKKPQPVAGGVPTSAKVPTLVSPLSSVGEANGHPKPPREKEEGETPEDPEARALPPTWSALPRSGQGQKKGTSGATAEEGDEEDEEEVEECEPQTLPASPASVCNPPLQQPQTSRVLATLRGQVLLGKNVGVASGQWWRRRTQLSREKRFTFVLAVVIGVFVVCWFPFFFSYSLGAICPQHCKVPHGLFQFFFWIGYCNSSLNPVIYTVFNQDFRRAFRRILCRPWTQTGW
T3 sequence (P22909 whole entry): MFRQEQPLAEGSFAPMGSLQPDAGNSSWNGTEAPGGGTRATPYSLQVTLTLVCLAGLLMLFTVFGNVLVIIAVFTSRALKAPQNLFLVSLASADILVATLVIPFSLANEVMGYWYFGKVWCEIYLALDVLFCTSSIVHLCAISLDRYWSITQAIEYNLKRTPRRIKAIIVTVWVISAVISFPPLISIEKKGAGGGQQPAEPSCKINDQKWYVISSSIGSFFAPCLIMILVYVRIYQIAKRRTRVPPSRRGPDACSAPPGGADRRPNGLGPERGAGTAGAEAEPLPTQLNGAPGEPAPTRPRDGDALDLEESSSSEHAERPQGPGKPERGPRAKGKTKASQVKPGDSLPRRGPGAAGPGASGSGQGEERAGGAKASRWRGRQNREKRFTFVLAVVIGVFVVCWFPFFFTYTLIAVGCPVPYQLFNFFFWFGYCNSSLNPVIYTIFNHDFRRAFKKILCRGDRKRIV

[10] = biological target: D(2) dopamine receptor (Rattus norvegicus, UniProt P61169); assay: The ability to inhibit [3H]domperidone binding to dopamine receptor D2 in rat striata
[11] = biological target: T2, Serotonin 3 (5-HT3) receptor; assay: The ability to inhibit [3H]GR-65630 binding to 5-hydroxytryptamine 3 receptor in rat brain cortices; assay type: tissue-based
Summary of the method: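 Membranes from male rat brain cortices incubated with [3H]GR65630 (0.2 nM) as radioligand.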

Sequence of 5-hydroxytryptamine receptor 4 (Rattus norvegicus) (Q62758 whole entry): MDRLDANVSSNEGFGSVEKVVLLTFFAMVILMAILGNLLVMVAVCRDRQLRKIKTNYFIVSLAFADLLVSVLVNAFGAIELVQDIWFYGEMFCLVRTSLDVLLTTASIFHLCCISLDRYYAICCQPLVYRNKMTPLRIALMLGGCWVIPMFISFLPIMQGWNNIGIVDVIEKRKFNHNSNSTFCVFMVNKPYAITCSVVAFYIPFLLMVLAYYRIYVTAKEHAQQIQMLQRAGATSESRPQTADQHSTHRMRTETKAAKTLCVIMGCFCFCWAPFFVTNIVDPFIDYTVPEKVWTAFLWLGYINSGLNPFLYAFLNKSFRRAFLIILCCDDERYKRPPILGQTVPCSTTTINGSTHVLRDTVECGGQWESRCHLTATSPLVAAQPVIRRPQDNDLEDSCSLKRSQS
Sequence of D(1A) dopamine receptor (P18901 whole entry): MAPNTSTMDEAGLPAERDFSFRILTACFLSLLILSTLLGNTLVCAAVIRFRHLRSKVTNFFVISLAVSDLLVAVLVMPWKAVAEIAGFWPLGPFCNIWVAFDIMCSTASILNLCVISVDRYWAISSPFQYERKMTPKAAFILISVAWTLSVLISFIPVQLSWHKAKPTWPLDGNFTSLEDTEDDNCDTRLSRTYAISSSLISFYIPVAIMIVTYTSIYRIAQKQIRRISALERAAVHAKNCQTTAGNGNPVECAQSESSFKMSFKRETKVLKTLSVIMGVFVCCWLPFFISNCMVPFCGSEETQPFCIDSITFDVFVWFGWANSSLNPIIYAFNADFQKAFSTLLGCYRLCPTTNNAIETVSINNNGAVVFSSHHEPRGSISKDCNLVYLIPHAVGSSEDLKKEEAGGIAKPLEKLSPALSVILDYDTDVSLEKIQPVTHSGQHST
Sequence of D(2) dopamine receptor (P61169 whole entry): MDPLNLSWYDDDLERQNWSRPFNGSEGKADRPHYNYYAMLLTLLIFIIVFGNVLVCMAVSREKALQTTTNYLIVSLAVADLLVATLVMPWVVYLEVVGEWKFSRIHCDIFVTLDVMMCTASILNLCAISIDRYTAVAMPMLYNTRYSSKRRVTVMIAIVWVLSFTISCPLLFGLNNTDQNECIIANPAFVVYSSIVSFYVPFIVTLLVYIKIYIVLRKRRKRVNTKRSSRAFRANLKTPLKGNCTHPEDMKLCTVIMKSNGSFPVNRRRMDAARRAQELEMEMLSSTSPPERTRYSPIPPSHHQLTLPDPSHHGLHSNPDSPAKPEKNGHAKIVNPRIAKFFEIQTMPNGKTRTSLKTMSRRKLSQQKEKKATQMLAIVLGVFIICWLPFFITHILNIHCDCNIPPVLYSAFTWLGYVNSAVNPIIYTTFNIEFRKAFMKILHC

Structure (SMILES): COc1cc(N)c(Cl)cc1C(=O)NC1CCN(CCCOc2ccc(F)cc2)CC1OC (centres undefined) [CISAPRIDE]
- Ki [1]: > 10000 nM
- ED50 [2]: 54.7 nM
- Ki [3]: 30 nM
- Ki [4]: > 10000 nM
- Ki [5]: 1700 nM
- E [6]: 105%

Structure (SMILES): COc1cc(N)c(Cl)cc1C(=O)NCC1CCN2CCCC12 (stereo in doubt; 1E) [listing 1 of 2 here]
- ED50 [2]: 280 nM

Structure (SMILES): COc1cc(N)c(Cl)cc1C(=O)NCC1CCN2CCCC12 (stereo in doubt; 1A) [listing 1 of 2 here]
- ED50 [2]: 64 nM

Structure (SMILES): COc1cc(N)c(Cl)cc1C(=O)NC1CCN2CCCC12 (stereo in doubt; 1F) [listing 1 of 2 here]
- Ki [7]: 14 nM

Structure (SMILES): COc1cc(N)c(Cl)cc1C(=O)NCC1CCN2CCCC12 (stereo in doubt; 1E) [listing 2 of 2 here]
- Ki [7]: 278 nM

Structure (SMILES): CCOc1cc(N)c(Cl)cc1C(=O)NC1CCN2CCCC12 (stereo in doubt; 1G) [listing 1 of 2 here]
- Ki [7]: 8 nM

Structure (SMILES): COc1cc(N)c(Cl)cc1C(=O)NCC1CCN2CCCC12 (stereo in doubt; 1A) [listing 2 of 2 here]
- Ki [7]: 104 nM

Structure (SMILES): COc1cc(N)c(Cl)cc1C(=O)NC[C@H]1CCN2CCC[C@H]12
- ED50 [2]: 323 nM
- Ki [7]: 66 nM

Structure (SMILES): COc1cc(N)c(Cl)cc1C(=O)NC[C@@H]1CCN2CCC[C@@H]12 (relative stereo)
- Ki [1]: > 10000 nM
- Ki [8]: > 10000 nM
- ED50 [2]: 23 nM
- Ki [7]: 152 nM
- Ki [3]: > 10000 nM
- Ki [9]: > 10000 nM
- Ki [4]: > 10000 nM
- Ki [5]: > 10000 nM
- Ki [10]: > 10000 nM
- E [6]: 93%

Structure (SMILES): COc1cc(N)c(Cl)cc1C(=O)N[C@H]1CN2CCC1CC2 [(R)ZACOPRIDE]
- Ki [1]: > 10000 nM
- Ki [8]: 415 nM
- ED50 [2]: 505 nM
- Ki [7]: 8 nM
- Ki [3]: > 10000 nM
- Ki [9]: > 10000 nM
- Ki [4]: > 10000 nM
- Ki [5]: > 10000 nM
- Ki [10]: > 10000 nM
- E [6]: 96%

Structure (SMILES): COc1cc(N)c(Cl)cc1C(=O)NC1CCN2CCCC12 (stereo in doubt; 1J) [listing 1 of 2 here]
- ED50 [2]: 3450 nM

Structure (SMILES): CCOc1cc(N)c(Cl)cc1C(=O)NC1CCN2CCCC12 (stereo in doubt; 1G) [listing 2 of 2 here]
- ED50 [2]: 2270 nM

Structure (SMILES): CCOc1cc(N)c(Cl)cc1C(=O)NCC1CCN2CCCC12 (centres undefined)
- ED50 [2]: 1380 nM
- Ki [7]: 25 nM

Structure (SMILES): COc1cc(N)c(Cl)cc1C(=O)NC1CCN2CCCC12 (stereo in doubt; 1J) [listing 2 of 2 here]
- Ki [7]: 96 nM

Structure (SMILES): O=C(NC1CCN2CCCC12)c1ccccc1 (centres undefined)
- ED50 [2]: > 10000 nM
- Ki [7]: > 200 nM

Structure (SMILES): CCN(CC)CCNC(=O)c1cc(Cl)c(N)cc1OC [METOCLOPRAMIDE]
- ED50 [2]: 24100 nM
- Ki [7]: 240 nM

Structure (SMILES): CCOc1cc(N)c(Cl)cc1C(=O)NC1CCN2CCCC12 (stereo in doubt; 1K) [listing 1 of 2 here]
- Ki [7]: 99 nM

Structure (SMILES): COc1cc(N)c(Cl)cc1C(=O)NC1CCN2CCCC12 (stereo in doubt; 1F) [listing 2 of 2 here]
- ED50 [2]: 187 nM

Structure (SMILES): NCCc1c[nH]c2ccc(O)cc12
- ED50 [2]: 16 nM

Structure (SMILES): CC(C)n1c(=O)n(C(=O)CC2CC3CCC(C2)N3C)c2ccccc21 (centres undefined)
- Ki [1]: > 10000 nM
- Ki [8]: > 10000 nM
- ED50 [2]: 40.2 nM
- Ki [11]: > 10000 nM
- Ki [3]: > 10000 nM
- Ki [9]: > 10000 nM
- Ki [4]: > 10000 nM
- Ki [5]: > 10000 nM
- Ki [10]: > 10000 nM
- E [6]: > 111%

Structure (SMILES): CCOc1cc(N)c(Cl)cc1C(=O)NC1CCN2CCCC12 (stereo in doubt; 1K) [listing 2 of 2 here]
- ED50 [2]: > 10000 nM

Structure (SMILES): COc1cc(N)c(Cl)cc1C(=O)NC1CCN2CCCC1C2 (centres undefined) [RENZAPRIDE]
- ED50 [2]: 44 nM
- Ki [3]: > 10000 nM
- Ki [9]: > 10000 nM
- Ki [4]: > 10000 nM
- Ki [5]: > 10000 nM
- Ki [10]: > 10000 nM
- E [6]: 98%
